Experimental data: publication PMC6568325 (ACS chemical biology, 2018)

Columns and labels:
CjMTAN [1] = molecular target: T1, CjMTAN (Campylobacter jejuni subsp. jejuni, UniProt Z9IB28FKP7); assay: CjMTAN inhibition by transition-state analogues; format: biochemical; conditions: for Ki: from initial rates, MTA 1 mM, 25 °C, pH 7.4
CjMTAN [2] = molecular target: T1, CjMTAN; assay: CjMTAN substrate specificity, steady-state kinetics; format: biochemical; conditions: 25 °C; for Km / kcat: substrate of CjMTAN, 50 mM Hepes-KOH pH 7.4; for h (Hill coefficient): substrate saturation, sigmoidal fit, pH 7.4
Summary of the method: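 Recombinant N-terminally His6-tagged CjMTAN from strain 81-176, expressed in E. coli and Ni-NTA purified. Substrate varied from 1 to 100 µM, with stock concentrations set by A260. Reaction contained 1 U xanthine oxidase to convert released adenine to 2,8-dihydroxyadenine, read at 305 nm (15.5 mM–1 cm–1). Started with 50 nM enzyme and followed up to 5 min. Initial rates in duplicate or triplicate, fitted to Michaelis-Menten and/or allosteric sigmoidal equations.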

C. jejuni [3] = assay: C. jejuni growth IC50 in liquid culture media; format: cell-based; conditions: Campylobacter jejuni, 16.4 h, read-out: IC50 C. jejuni growth
C. jejuni [4] = assay: C. jejuni growth IC50 on Mueller-Hinton agar; format: cell-based; conditions: Campylobacter jejuni, 144 h, read-out: IC50 C. jejuni growth

Compound | Ki (CjMTAN [1]) [nM] | Km (CjMTAN [2]) [µM] | kcat (CjMTAN [2]) [s⁻¹] | further results
5′-deoxy-5′-Pro-DADMe-ImmA [PDIA] | 5.1 ± 0.6 | – | – | –
5′-methylthioadenosine | – | 7.1 ± 0.7 | 0.80 ± 0.02 | –
C[C@H]1O[C@@H](n2cnc3c(N)ncnc32)[C@H](O)[C@@H]1O [5′-deoxyadenosine] | – | 21.4 ± 1.3 | 0.92 ± 0.02 | h (Hill coefficient) (CjMTAN [2]): 1.8 ± 0.2
Nc1ncnc2c1ncn2[C@@H]1O[C@H](CCC(=O)c2cccc(C(=O)O)c2)[C@@H](O)[C@H]1O [6-amino-6-deoxyfutalosine] | – | 3.5 ± 0.4 | 0.27 ± 0.01 | –
CCCCSC[C@H]1CN(Cc2c[nH]c3c(N)ncnc23)C[C@@H]1O [BTDIA, BuS-DADMe-ImmA] | 4.1 ± 1 | – | – | slow-onset inhibition (CjMTAN [1]; CjMTAN): slow-onset tight-binding inhibitors
Nc1ncnc2c(CN3C[C@H](CO)[C@@H](O)C3)c[nH]c12 [DIA] | 2610 ± 332 | – | – | fold difference in affinity between MTDIA and DIA (CjMTAN [1]; MTDIA 2.9 nM vs DIA 2.7 μM): ~1000 fold
CNC(C)C1CCC(N)C(OC2C(N)CC(N)C(OC3OCC(C)(O)C(NC)C3O)C2O)O1 (centres unmarked) [Gentamicin] | – | – | – | IC50 (C. jejuni [3]): 2100 ± 100 nM; IC50 (C. jejuni [4]): 390 ± 60 nM
CSC[C@H]1N[C@@H](c2c[nH]c3c(N)ncnc23)[C@H](O)[C@@H]1O [MTIA] | 32.3 ± 3.4 | – | – | –
CSC[C@H]1O[C@@H](n2ccc3c(N)ncnc32)[C@H](O)[C@@H]1O [MTT] | 22100 ± 6080 | – | – | –
Nc1ncnc2c(CN3CC(O)C(CSc4ccccc4)C3)c[nH]c12 (centres unmarked) [PhTDIA] | 5.3 ± 0.3 | – | – | –
Nc1ncnc2c1ncn2[C@@H]1O[C@H](CSCC[C@H](N)C(=O)O)[C@@H](O)[C@H]1O [S-5′-Adenosyl-L-homocysteine, S-5′-adenosyl-L-homocysteine] | – | 12.2 ± 1.5 | 0.55 ± 0.03 | h (Hill coefficient) (CjMTAN [2]): 2.6 ± 0.7
Nc1ncnc2c1ncn2[C@@H]1O[C@H](CO)[C@@H](O)[C@H]1O [adenosine] | – | 7.5 ± 0.6 | 0.30 ± 0.01 | –
Nc1ncnc2c(CN3CC(O)C(CSc4ccc(Cl)cc4)C3)c[nH]c12 (centres unmarked) [pCPTDIA] | 4.8 ± 0.3 | – | – | –
